Screens (PubChem BioAssay)
CRFR2-BP ag = agonists of human CRF-binding protein/CRF-R2 receptor complex; HEK293 CRF-R2/CRF-BP, calcium dye fluorescence (FLIPR); percent of saturating CRF peptide response; activation, % at 13.2 µM; 350,000 compounds, 0.46% hits; AID 588473;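 active = activation of at least 50%, plus an integration ratio under a set limit after plate pattern correction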;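 note: plate controls were neutral control wells without compound for no effect and CRF at EC100 for full effect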
OXTR potentiator = potentiates the human oxytocin receptor response. P30559. CHO-OTR cells, Fluo-8 calcium fluorescence, potentiator mode; 0% = oxytocin EC15, 100% = EC100. activation, % at 3 µM. 320,000 compounds, 0.061% hits. AID 2445;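 active = activation above that plate's cutoff, the mean activation of tested compounds plus 3 SD, cut at about 6.6% in these data, passing the limit was not always enough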;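 note: 100% uses oxytocin at 75 nM as the full agonist control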
Target sequence (P30559 whole entry, looked up): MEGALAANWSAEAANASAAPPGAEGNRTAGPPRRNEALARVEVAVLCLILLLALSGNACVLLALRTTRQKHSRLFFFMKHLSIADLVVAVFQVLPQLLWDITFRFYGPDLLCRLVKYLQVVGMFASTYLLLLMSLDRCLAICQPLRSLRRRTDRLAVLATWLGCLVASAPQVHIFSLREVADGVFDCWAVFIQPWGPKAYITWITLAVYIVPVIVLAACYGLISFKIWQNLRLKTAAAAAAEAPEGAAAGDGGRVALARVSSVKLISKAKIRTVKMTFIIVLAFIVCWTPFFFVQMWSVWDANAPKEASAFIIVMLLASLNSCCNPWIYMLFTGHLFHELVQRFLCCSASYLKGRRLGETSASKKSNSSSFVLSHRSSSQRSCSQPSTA
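Measured by – Fluo-8 calcium dye fluorescence · Test system – human OTR in CHO cells · Dosing – one concentration, 3.0 µM compound · Controls – EC15 oxytocin alone as 0%, 75 nM oxytocin as 100% · Evaluation – normalized max/min fluorescence ratio, % activation · Timing – 6 min pre-incubation, 100 s read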
OXTR agonist = agonists of human oxytocin receptor | activation, % at 3 µM | 320,000 compounds, 0.32% hits | CHO-OTR cells, Fluo-8 calcium fluorescence; normalized: DMSO 0%, oxytocin 100% | P30559 | AID 2435;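 active = activation above the mean of all tested compounds plus 3 SD, cutoff set per screening run, cut at about 20% in these data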;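 note: peak over basal fluorescence ratio from a 100 s FLIPR kinetic read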
zfTRPN1 agonist = activates the zebrafish TRPN1 channel. HEK293 zebrafish TRPN1-YFP, Fluo-8 calcium fluorescence; 100% = response to 87 µM carbachol. 220,000 compounds, 0.18% hits. activation, % at 3 µM;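 active = activation above its plate's cutoff, the mean activation of test wells on that plate plus 3 SD, cut at about 19% in these data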;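 note: 0% = DMSO alone and 100% = 87 µM carbachol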
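Material: zebrafish TRPN1-YFP in HEK293 cells; Doses: single test compound dose, 3 µM nominal, 0.3% DMSO; Timing: dye loading 1 h at 37 °C, then 30 min room temperature; Technique: intracellular calcium fluorescence with Fluo-8; Benchmarks: high carbachol 87 µM, low DMSO alone.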
TRPML3 ag = human mucolipin-3 channel agonism | HEK293 TRPML3-YFP, Fluo-8 calcium fluorescence; 100% = the carbachol control signal | activation, % at 3 µM | AID 1448 | 220,000 compounds, 0.29% hits | Q8TDD5;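 active = activation above its plate's cutoff, the mean activation of the plate's test wells plus 3 SD, cut at about 12% in these data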;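 note: 0% = DMSO only wells and 100% = carbachol wells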
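system = HEK293 cells stably carrying human TRPML3-YFP | doses = one concentration, 3 µM nominal, 0.3% DMSO | timing = dye loading 1 h 37 °C then 30 min ambient, 125 s read | detection = Fluo-8 calcium dye fluorescence, ex 470-495, em 515-575 nm | benchmarks = high control carbachol 87 µM, low control DMSO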
V1R ag counter = V1a receptor agonism, counter-screen for OXTR agonists | P37288 | CHO-V1R cells, Fluo-8 calcium fluorescence, agonist mode; 0% DMSO, 100% 3 nM vasopressin | activation, % at 3 µM | 320,000 compounds, 0.25% hits | AID 2797;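 active = activation above the mean activation of all tested compounds plus 3 SD, per screening run, cut at about 20% in these data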;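 note: signal is peak over basal fluorescence ratio across a 100 second FLIPR read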
V1aR agonist cf = confirmation of human vasopressin V1a receptor agonists; CHO-V1R cells, Fluo-8 calcium fluorescence, agonist; activation, % at 3 µM; shares compounds with V1R ag counter; AID 434964; 180 compounds, 20% hits;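 active = average activation exceeds primary screen hit cutoff, cut at about 21% in these data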;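 note: peak over basal fluorescence ratio during a 100 s FLIPR read; 0% = DMSO only wells and 100% = 3 nM vasopressin wells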
OXTR counter = activates oxytocin receptor in V1a agonist counter-screen | shares compounds with V1R ag counter | CHO-OTR cells, Fluo-8 calcium fluorescence | activation, % at 3 µM | 180 compounds, 10% hits | AID 434969;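 active = mean activation over three repeats above the cutoff from the earlier oxytocin receptor agonist screen, cut at about 20% in these data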;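 note: peak over minimum fluorescence ratio within a 100 second FLIPR read; 0% = DMSO only wells and 100% = oxytocin high control wells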
Numbers without * were called inactive; x = not tested or not shown; ! = repeats disagree. In the library only some 0.85% were active in any assay of this set; here they are far more common.

SMILES	CRFR2-BP ag	OXTR potentiator	OXTR agonist	zfTRPN1 agonist	TRPML3 ag	V1R ag counter	V1aR agonist cf	OXTR counter
CSc1nnc2c(=O)[nH]c(=O)n(C)c2n1	3	x	x	x	x	x	x	x
CC(=Nc1ccccc1)C1=C(O)C(Cc2cccc(F)c2)NC1=O (configuration not stated)	-3	x	x	x	x	x	x	x
CCOC(=O)c1c(NC(=O)CC)sc2c1CCN(Cc1ccccc1)C2	34	-5	4	x	x	22*	3	8
N#CCCN(CCC#N)C(=O)C1c2ccccc2Oc2ccccc21	-1	-6	12	x	x	26*	1	1
COC(=O)c1c(NS(=O)(=O)Cc2ccccc2)sc2c1CCCC2	-1	-3	-2	-1	0	-1	x	x
Cc1cc(C=O)c(C)n1-c1ccc(N2CCCCC2)c([N+](=O)[O-])c1	-1	-32	4	3	2	7	x	x
CCOC(=O)c1[nH]c(CN2CCN(c3ccc(OC)cc3)CC2)c(C(=O)OCC)c1C	9	-29	18	x	x	24*	12	22*
COc1cc(S(=O)(=O)N2CCN(C)CC2)ccc1Cl	0	4	0	-1	0	1	x	x
CC1(C)CC(=O)C(C(C2=C(O)CC(C)(C)CC2=O)c2ccc(Cl)c([N+](=O)[O-])c2)C(=O)C1 (configuration not stated)	-1	-6	8	0	-1	48*	16	10
O=C(OCCN1C(=O)c2cccc3c(N4CCOCC4)ccc(c23)C1=O)c1cc(Cl)cc(Cl)c1	x	x	x	4	2	x	x	x
COc1cc(C(=O)O/N=C2/C=C(C)C(=O)C=C2C)cc(OC)c1OC	0	-8	1	0	0	-1	x	x
Clc1ccc(-c2nnc(SCc3nc(-c4ccccc4)no3)o2)cc1	7	-8	-1	1	0	2	x	x
CC1(CCc2ccc3c(c2)OCO3)NCCc2c1[nH]c1ccccc21 (configuration not stated)	2	-16	16	x	x	30*	10	22*
Nc1c(C(=O)NCc2ccc3c(c2)OCO3)nnn1Cc1ccc(Br)cc1	1	-9	16	15	8	37*	15	23*
CC1(C)CSC(C)(C)C(=O)N1	-3	x	x	x	x	x	x	x
O=C1c2ccccc2C(=O)N1CCC#Cc1ccc2cc(CCCO)oc(=O)c2c1	0	-11	15	x	x	26*	9	8
N#Cc1cccc(NC(=O)CSc2ccc3c4c(cccc24)C(=O)c2ccccc2-3)c1	224*	-11	14	3	3	41*	107*	84*
COc1ccc(/C=C/CN2CCC(CO)(Cc3ccccc3Cl)CC2)cc1	-1	-25	13	2	0	28*	3	9
CC(CC(=O)N1CCN(c2cccc(Cl)c2)CC1)S(=O)(=O)c1ccc2c(c1)NC(=O)CO2 (configuration not stated)	1	-13	17	x	x	21*	7	5
CCCCCCCCCCOC(=O)Cn1c(COc2ccc(OC)cc2)[n+](C)c2ccccc21	8	-15	22*!	x	x	30*	0	8
Cc1ccc(NC(=O)CCS(=O)(=O)c2cc3c(cc2Cl)NC(=O)CO3)cc1	-1	1	1	x	x	0	x	x
CCCOc1ccc(C(=O)CCNC(Cc2c[nH]c3ccccc23)C(=O)O)cc1 (configuration not stated)	3	-4	3	x	x	2	x	x
CCN1C(=O)c2cccc3c(S(=O)(=O)NCc4ccccc4)ccc1c23	-2	-8	1	x	x	2	x	x
O=C(N/N=C/c1sc(=O)[nH]c1-[n+]1ccc2ccccc2c1)c1ccccc1[O-]	-2	-3	17	x	x	27*	1	0
C#CCOCCOCCOCCNc1nc(N2CCN(C(=O)CCCCCCCCCCNC(=O)[C@H](CCCCN)n3cc(CCCC(=O)O)nn3)CC2)nc(N2CCN(C(=O)CCCCCCCCCCNC(=O)[C@@H]([C@H](C)O)n3cc(C)nn3)CC2)n1	6	-3	7	x	x	21*	5	2
SMILES	CRFR2-BP ag	OXTR potentiator	OXTR agonist	zfTRPN1 agonist	TRPML3 ag	V1R ag counter	V1aR agonist cf	OXTR counter
CC(C)(C)OC(=O)C[C@@H]1C/C=C\C[C@@H](CC(=O)N(CCO)Cc2ccccc2)C(=O)N[C@@H](c2ccccc2)COC1=O	-5	4	0	x	x	0	x	x
CC(=O)Nc1ccc(N=Cc2c(O)c(C(=O)Nc3ccccc3)cc3ccccc23)cc1	115*	-14	13	6	2	38*	193*	169*
CCOC(=O)c1[nH]c(C)c(C(=O)N2CCN(c3ccc(OC)cc3)CC2)c1C	2	-17	1	0	1	3	x	x
COc1ccc(-c2csc(NC(=O)c3ccccc3F)n2)cc1	1	-11	-1	x	x	1	x	x
O=C(Nc1cccc(C(=O)N2CCCC2)c1)C1CC1	-1	x	x	x	x	x	x	x
CCC(=O)N/N=C/c1ccc(-c2ccc([N+](=O)[O-])cc2)o1	3	-7	0	1	0	0	x	x
O=[N+]([O-])c1ccccc1N/N=C/c1c[nH]c2ccccc12	0	-14	-1	-4	-1	0	x	x
COc1cc(/C=C2\SC(=O)N(CC(=O)Nc3ccccc3F)C2=O)cc(Cl)c1O	169*	-15	17	x	x	22*	67*	60*
COc1ccc(N(CC(=O)N2CCN(c3cccc(C)c3)C(C)C2)S(=O)(=O)c2c(C)n[nH]c2C)cc1 (configuration not stated)	-1	-14	0	-1	0	23*	0	-1
O=C(O)c1ccccc1C1=Nc2ccc(O)cc2Oc2cc(O)ccc21	107*	-7	17	5	2	23*	27*	20*
C[C@H](CO)N1C[C@H](C)[C@@H](CN(C)Cc2ccc(-c3ccccc3)cc2)Oc2c(NS(=O)(=O)c3cn(C)cn3)cccc2C1=O	-1	-4	1	x	x	77*	-1	1
